From PubChem
SR-BI uptake up: activators of SR-BI mediated HDL lipid uptake. CHO ldlA[mSR-BI] cells, DiI-HDL uptake fluorescence, 3 h; 100 = double the neutral-control signal. 320,000 tested, 0.096% active. AID 504775. activation, % at 12.5 µM;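 active = mean replicate activation of at least 60% and every replicate at or above 60%; inconclusive = mean or all-replicate condition met, but not both; inactive = mean below 60% and not all replicates reaching 60%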;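 also: 0% = median plate neutral-control signal and 100% = twice that signal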
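System: LDL receptor-deficient CHO ldlA cells overexpressing murine SR-BI | Timing: 3 h uptake period with compound, 37 °C | Medium: HEPES-buffered (25 mM, pH 7.4) F12 plus 0.5% BSA | Dosing: Single-point compound dose | Signal: Bottom-read fluorescence, 550/595 nm | Read-out: Retained DiI signal reflecting DiI-HDL uptake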
dFosB act-1: enhances mouse delta FosB homodimer DNA binding; P13346; purified delta FosB, TAMRA-CDK5 oligo fluorescence polarization; percent of positive-control signal above neutral wells; activation, % at 25 µM; 340,000 tested, 0.99% active; AID 493131;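 active = mean activation above about 17%, with every replicate also reaching it, limit read from the data, passing the limit was not always enough; inconclusive = only one of the two conditions met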
Target sequence (P13346 whole entry, looked up): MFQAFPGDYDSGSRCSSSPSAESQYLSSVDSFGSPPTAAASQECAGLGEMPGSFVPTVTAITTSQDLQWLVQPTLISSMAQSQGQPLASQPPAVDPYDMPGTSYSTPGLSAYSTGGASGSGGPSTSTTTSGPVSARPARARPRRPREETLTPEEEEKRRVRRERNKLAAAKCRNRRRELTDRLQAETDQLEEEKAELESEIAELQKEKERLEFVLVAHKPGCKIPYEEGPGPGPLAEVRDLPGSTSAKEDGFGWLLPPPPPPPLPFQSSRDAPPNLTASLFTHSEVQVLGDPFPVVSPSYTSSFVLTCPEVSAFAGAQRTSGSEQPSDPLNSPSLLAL
SR-BI HDL uptake: mouse SR-BI HDL lipid transfer inhibition; ldlA[mSR-BI] CHO cells, DiI-HDL uptake fluorescence, 3 h; Q61009; 320,000 tested, 0.96% active; inhibition, % at 12.5 µM;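 active = mean replicate inhibition of at least 70% and a set share of replicates each scoring 70 or more; inconclusive = meets just one of the two criteria; inactive = fails both criteria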;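 also: 0% = median of neutral control wells and 100% = median of positive control wells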
CAL PDZ FP-1: blocks peptide binding to the human CAL PDZ domain; inhibition, % at 24.9 µM; 300,000 tested, 0.92% active; AID 602252; Q9HD26; purified CAL PDZ, TMR-peptide fluorescence polarization, 1 h;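 active = mean inhibition of at least 30% with at least half of replicates also reaching 30%; inconclusive = no clear call, values can overlap the other calls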;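 also: 0% = DMSO neutral control and 100% = excess unlabeled competitor peptide PRC23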
CAL PDZ FP-2: blocks peptide binding to human CAL PDZ domain; AID 504414; Q9HD26; purified CAL PDZ, TMR-peptide fluorescence polarization, 1 h; 330,000 tested, 0.02% active; inhibition, % at 20 µM;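 active = highest replicate inhibition of at least 40%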;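 also: plate controls were DMSO neutral control wells for no effect and unlabeled competitor peptide control wells for full effect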
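Assay system – tagged CAL PDZ protein CerCALP, purified · Timing – 1 h at RT · Compound – single point, 20 µM · Measured by – fluorescence polarization from S- and P-plane intensities, G-factor corrected · Evaluation – inhibition from polarization loss · Probe or stimulus – TMR reporter peptide T*-PRC34 · Buffer or medium – pH 7.4 phosphate-saline buffer, reducing agent, detergent, IgG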
dFosB act-2: activators of mouse delta FosB homodimer DNA binding; 2,400 tested, under 10 active; shares compounds with dFosB act-1; activation, % at 24.9 µM; AID 588690; purified delta FosB, TAMRA-CDK5 oligo fluorescence polarization; normalised: neutral wells 0, positive control 100;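 active = highest replicate activation at or above 34% and every replicate reaching that threshold; inconclusive = meets only one of the two criteria; inactive = meets neither criterion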;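 also: higher polarization means more probe DNA bound by delta FosB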
Active calls of the source: *; ? = inconclusive; · = not tested or not shown. A selection: hits, their analogues and other compounds. The true share with any hit is near 2.8%.

SMILES	SR-BI uptake up	dFosB act-1	SR-BI HDL uptake	CAL PDZ FP-1	CAL PDZ FP-2	dFosB act-2
C#CCOCCOCCOCCNc1nc(N2CCN(C(=O)[C@H](CCCN=C(N)N)n3cc(C(N)[C@@H](C)CC)nn3)CC2)nc(N2CCN(C(=O)[C@H](CCC(=O)O)n3cc([C@@H](N)CO)nn3)CC2)n1 (stereo partly drawn)	-8	-3	8	-6	2	·
CN(C)CCCn1c(SCC(=O)N2c3ccccc3Sc3ccccc32)nc2ccccc2c1=O	7	24*	-7	-3	-2	0
O=S(=O)(NNc1cccc(Cl)n1)c1ccc(Cl)cc1	·	-3	-6	-4	-1	·
CC(=O)N1CCN(C(=O)Cn2c(=O)oc3ccccc32)CC1	18	4	-18	·	-1	·
C=CCn1c(=O)c2ccc(C(=O)NCc3ccccc3)cc2n(Cc2cccc(Cl)c2)c1=O	-9	42*	9	·	-1	0
CC(=O)Nc1ccc(/C(C)=N/NC(=O)c2ccc(COc3ccccc3Cl)o2)cc1	-53	31*	53	0	1	-2
NC(=O)CC(NC(=O)Cc1cccc2ccccc12)c1ccc(NCc2ccc(F)cc2)c([N+](=O)[O-])c1 (stereo not drawn)	6	32*	-6	-1	-1	-6
CCOCCCNC(=O)c1ccc2nc(-c3ccc(OC)c(OC)c3)c(-c3ccc(OC)c(OC)c3)nc2c1	-62	-15	62	2	0	·
COc1ccc(-c2cc(C(=O)Nc3nc4ccccc4s3)c3ccccc3n2)cc1OC	-75	65*	75*	-3	-2	?
CN(C)CCN(C(=O)c1ccc(S(=O)(=O)N2CCc3ccccc32)cc1)c1nc2ccc(F)cc2s1	9	62*	-9	2	-4	0
O=C(OCC(=O)N1CCN(C(=O)COC(=O)c2ccc(O)cc2O)CC1)c1ccc(O)cc1O	-40	12	40	-4	-2	·
Cc1c(Br)c(O)c(Br)c2sc(=O)oc12	·	-11	·	2	1	·
Cc1cccc(NC(=O)Cc2nnc(NC(=O)Nc3ccccc3F)s2)c1	31	40*	-31	8	-1	2
CC(Nc1nc(N2CCNCC2)nc2ccccc12)c1ccccc1 (stereo not drawn)	25	48*	-25	1	-1	5
O=C1c2ccccc2S(=O)(=O)c2cc(C(=O)N3CCN(c4ccc(Cl)cn4)CC3)ccc21	1	-3	-1	1	0	·
COc1cc2c(cc1OC)-c1cc(Nc3cccc(F)c3)nc(=O)n1CC2	-7	-21	7	2	-1	·
COc1ccccc1NC(=O)Nc1nc(CC(=O)N2CCN(c3ccccc3OC)CC2)cs1	-70	2	?	-7	-3	·
CC(=O)c1ccc(NC(=O)c2ccc(NC(=O)c3ccco3)cc2)cc1	-21	93*	21	-5	-2	2
Cc1cc(NC(=O)CSc2n[nH]c(-c3ccc(Cl)cc3Cl)n2)no1	6	-1	-6	-5	-2	·
O=C(NCCNC(=O)c1cc(OCC(F)(F)F)ccc1OCC(F)(F)F)Nc1ccc(OC(F)(F)F)cc1	-28	38*	28	1	0	-4
CCN(CC)c1nc2c(c(=O)n(C)c(=O)n2C)n1CC(=O)c1ccccc1	11	-4	-11	3	-1	·
O=C(CSc1nc2ccccc2c(=O)n1Cc1ccc(Cl)cc1)NCc1cccs1	-15	27*	15	-4	0	0
O=C(N/N=C1/CC2C=CCC12)c1ccco1 (stereo not drawn)	44	-14	-44	·	-1	·
O=C(Cc1ccccc1Cl)Nc1nc2ccccc2[nH]1	6	3	-6	-2	-1	·
Nc1nonc1-n1nnc(C(=O)N/N=C/c2ccc(Cl)cc2Cl)c1CN1CCOCC1	5	3	-5	-8	0	·
SMILES	SR-BI uptake up	dFosB act-1	SR-BI HDL uptake	CAL PDZ FP-1	CAL PDZ FP-2	dFosB act-2
CCOC(=O)c1cnc(SCC(=O)Nc2sc(C)c(C)c2C#N)nc1N	-5	45*	5	-5	0	-1
NS(=O)(=O)c1ccc(CNC(=O)c2cc(-c3ccccn3)nc3ccc(Cl)cc23)cc1	-12	21*	12	2	-1	-2
C/C(=N\Nc1nc2ccccc2[nH]1)c1ccc([N+](=O)[O-])cc1	-26	21*	26	3	0	2
OCCn1c(SCCOc2ccccc2F)nc2ccccc21	2	3	-2	-3	-2	·
CCC(C)C(NC(N)=O)C(=O)Nc1ccc(OCc2ccccc2)cc1 (stereo not drawn)	-29	43*	29	4	-1	6
Cc1ccc(Nc2nc(N)c([N+](=O)[O-])c(NCc3ccccc3)n2)cc1	-21	47*	21	·	0	0
CCCCN(C1CCS(=O)(=O)C1)S(=O)(=O)c1ccc(OC)c(OC)c1 (stereo not drawn)	12	-10	-12	-2	-1	·
CC1CCCCN1C(=O)COC(=O)c1ccc(N2CCCC2=O)cc1 (stereo not drawn)	18	1	-18	·	1	·
O=C(Nc1ncn[nH]1)c1cc(S(=O)(=O)Nc2cccc(C(F)(F)F)c2)ccc1Cl	13	58*	-13	1	0	1
COc1cc(-c2cc3nc(C)c(C)c(=O)n3[nH]2)cc(OC)c1OC	-5	22*	5	-1	-5	5
O=C(c1cc2nc(-c3ccco3)cc(C(F)(F)F)n2n1)N1CCCCCC1	-8	-7	8	1	0	·
CCOC(=O)c1c(C)nn(-c2ccc(NC(=O)CSCC(=O)O)cc2)c1C	-8	-1	8	-1	-1	·
COc1cccc(C(=O)N(Cc2ccco2)c2c(N)n(Cc3ccccc3)c(=O)[nH]c2=O)c1	7	-2	-7	·	-1	·
COCC(C)n1c(C)cc(C(=O)COC(=O)c2cccn2C)c1C (stereo not drawn)	-8	-5	8	-6	0	·
O=C(Nc1ccc(Oc2ccc3c(c2)C(=O)N(c2ccc(O)cc2)C3=O)cc1)c1cccs1	-16	61*	16	-3	-2	-4
CNC(=O)C1CC(=O)N(c2ccc(OCC(=O)Nc3ccc(F)cc3)cc2)C1 (stereo not drawn)	6	-9	-6	·	-1	·
COc1ccc(OC)c(NC(=O)c2ccc(NC3=NC4CS(=O)(=O)CC4S3)cc2)c1 (stereo not drawn)	-11	-7	11	-5	0	·
CS(=O)(=O)Nc1nnc(SCC(=O)N(c2ccccc2)c2ccccc2)s1	14	-1	-14	1	0	·
COc1ccc(Cn2c(=O)[nH]c3cc(C(=O)N4CCN(c5ccccc5F)CC4)ccc3c2=O)cc1	17	18*	-17	0	-1	5
Cc1cccc(NC(=O)Cn2c(C)c(C#N)c3ccccc32)c1C	-39	32*	39	-5	-2	0
CC(C)(C)c1cc(-c2n[nH]c(=S)n2-c2ccc(Cl)cc2)n[nH]1	-2	-7	2	0	0	·
O=C(c1cccc(C(=O)N2CCN(Cc3ccccc3)CC2)c1)N1CCN(Cc2ccccc2)CC1	14	-12	-14	-2	-1	·
